# Reference: ChEMBL document CHEMBL1149410, “Discovery of a potent phenolic N1-benzylidene-pyridinecarboxamidrazone selective against Gram-positive bacteria” (Bioorg Med Chem Lett, 2006)
# Active and inactive are the calls of the source. No cut-off for these calls is given here.
# Experiments:
# [1] = tested on: Staphylococcus aureus; test: Antibacterial activity against 10 clinical isolate methicillin-resistant strains of Staphylococcus aureus; type: functional
# Outline: (§1)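 Agar dilution MIC on Mueller–Hinton agar. Bacteria were spotted with a multipoint inoculator and plates incubated at 37 °C for 18 h. MIC was taken as the lowest concentration inhibiting growth. The panels covered clinical MRSA isolates, methicillin-sensitive S. aureus, enterococci, Gram-negative bacteria and vancomycin-resistant enterococci.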
# [2] = tested on: Mycolicibacterium fortuitum; test: Antibacterial activity against Mycobacterium fortuitum; type: functional, organism-based
# Outline: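 The Mycobacterium fortuitum reference strain NCTC 10394 was screened for a zone of inhibition on Columbia agar supplemented with horse blood. Compounds were also screened at a single concentration in Middlebrook 7H9 broth with glycerol and ADC enrichment. The MIC was determined in broth when a zone or single-concentration activity was seen.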
# [3] = tested on: PBMC; test: Toxicity towards human mononuclear leucocytes at 1 mM; type: cell-based; conditions: 1000 µM
# Outline: (§2)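 Human mononuclear leucocytes were exposed to compound for 1 h, then held in compound-free medium for 18 h. Cell death was scored by trypan blue exclusion and reported as % leucocyte death. The test concentration was 1 mM, or 0.5 mM where solubility limited it.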
# [4] = tested on: Pseudomonas aeruginosa; test: Antibacterial activity against Pseudomonas aeruginosa NCTC 6749; type: functional; outline: as §1
# [5] = tested on: Escherichia coli; test: Antibacterial activity against Escherichia coli W3110 R+; type: functional; outline: as §1
# [6] = tested on: Enterococcus faecium; test: Antibacterial activity against Enterococcus faecium ACTCC 10541; type: functional
# Outline: (§3)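 Agar dilution MIC on Mueller–Hinton agar, with a multipoint inoculator spotting the organisms. The MIC was the lowest concentration that inhibited growth after 18 h at 37 °C.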
# [7] = tested on: Serratia marcescens; test: Antibacterial activity against Serratia marcescens 4444; type: functional; outline: as §1
# [8] = tested on: Klebsiella pneumoniae; test: Antibacterial activity against Klebsiella pneumoniae 327; type: functional; outline: as §1
# [9] = tested on: Escherichia coli; test: Antibacterial activity against Escherichia coli W3110 R-; type: functional; outline: as §1
# [10] = tested on: Staphylococcus haemolyticus; test: Antibacterial activity against clinical isolate of Staphylococcus haemolyticus; type: functional; outline: as §3
# [11] = tested on: Enterococcus faecalis; test: Antibacterial activity against Enterococcus faecalis NCTC 5957; type: functional; outline: as §3
# [12] = tested on: Enterococcus faecium; test: Antibacterial activity against Enterococcus faecium NCTC 7171; type: functional; outline: as §3
# [13] = tested on: Staphylococcus aureus; test: Antibacterial activity against methicillin-sensitive Staphylococcus aureus NCTC 10788; type: functional; outline: as §1
# [14] = tested on: Stenotrophomonas maltophilia; test: Antibacterial activity against Stenotrophomonas maltophilia NCTC 10257; type: functional; outline: as §1
# [15] = tested on: Staphylococcus aureus; test: Antibacterial activity against methicillin-sensitive Staphylococcus aureus Cowan 1; type: functional; outline: as §1
# [16] = tested on: Mycobacterium tuberculosis; test: Antibacterial activity against Mycobacterium tuberculosis H37Rv at 6.25 ug/ml; type: functional
# Outline: (§4)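 Inhibition of M. tuberculosis H37Rv (ATCC 27294) growth was tested in BACTEC 12B medium. Percent inhibition was recorded at a fixed concentration, and MIC was also determined.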
# [17] = tested on: Staphylococcus aureus; test: Antibacterial activity against methicillin-sensitive Staphylococcus aureus NCTC 6571; type: functional; outline: as §1
# [18] = tested on: Enterococcus faecalis; test: Antibacterial activity against Enterococcus faecalis isolate 1; type: functional; outline: as §3
# [19] = tested on: Enterobacter cloacae; test: Antibacterial activity against Enterobacter cloacae NCTC 11582; type: functional; outline: as §1
# [20] = tested on: Bordetella bronchiseptica; test: Antibacterial activity against Bordetella bronchiseptica NCTC 8344; type: functional; outline: as §1
# [21] = tested on: Enterococcus faecalis; test: Antibacterial activity against Enterococcus faecalis isolate 2; type: functional; outline: as §1
# [22] = tested on: Enterococcus; test: Antibacterial activity against vancomycin-resistant Enterococcus 3005426; type: functional; outline: as §1
# [23] = tested on: Enterococcus faecalis; test: Antibacterial activity against Enterococcus faecalis isolate 5; type: functional; outline: as §3
# [24] = tested on: Enterococcus; test: Antibacterial activity against vancomycin-resistant Enterococcus 3002066; type: functional; outline: as §1
# [25] = tested on: Enterococcus faecalis; test: Antibacterial activity against Enterococcus faecalis isolate 4; type: functional; outline: as §3
# [26] = tested on: Enterococcus; test: Antibacterial activity against vancomycin-resistant Enterococcus 3005323; type: functional; outline: as §1
# [27] = tested on: Enterococcus; test: Antibacterial activity against vancomycin-resistant Enterococcus 3102095; type: functional; outline: as §1
# [28] = tested on: Enterococcus; test: Antibacterial activity against vancomycin-resistant Enterococcus 3002043; type: functional; outline: as §1
# [29] = tested on: Enterococcus; test: Antibacterial activity against vancomycin-resistant Enterococcus 3001562; type: functional; outline: as §1
# [30] = tested on: Enterococcus faecalis; test: Antibacterial activity against Enterococcus faecalis isolate 3; type: functional; outline: as §1
# [31] = tested on: Enterococcus; test: Antibacterial activity against vancomycin-resistant Enterococcus 3005353; type: functional; outline: as §1
# [32] = tested on: Mycobacterium tuberculosis; test: Antibacterial activity against Mycobacterium tuberculosis H37Rv; type: functional; outline: as §4
# [33] = tested on: PBMC; test: Toxicity towards human mononuclear leucocytes at 0.5 mM; type: cell-based; conditions: 500 µM; outline: as §2
structure (smiles),measurement,setting,value
N/C(=N\N=C\c1c(O)cc(O)cc1O)c1ccncc1,MIC,[1],inactive
same,Activity,[2],inactive
NNC(=O)c1ccncc1 [ISONIAZID],Activity,[3],12.4%
N/C(=N\N=C\c1cc([N+](=O)[O-])cc(Br)c1O)c1ccncc1,MIC,[1],inactive
CC(C)(C)c1cc(/C=N/N=C(\N)c2cnccn2)c(O)c(C(C)(C)C)c1,MIC,[1],inactive
same,Activity,[2],inactive
Cc1cc(C)c(O)c(/C=N/N=C(\N)c2ccncc2)c1,MIC,[1],inactive
COc1ccc(/C=N/N=C(\N)c2ccncc2)c(O)c1,MIC,[1],inactive
same,Activity,[2],inactive
N/C(=N\N=C\c1ccc(O)c(O)c1)c1ccncc1,MIC,[1],inactive
same,Activity,[2],inactive
N/C(=N\N=C\c1cc(O)c(O)cc1O)c1ccncc1,MIC,[1],20 µg/mL
same,Activity,[2],inactive
COc1c(/C=N/N=C(\N)c2ccncc2)cc(C(C)(C)C)cc1C(C)(C)C,MIC,[1],inactive
COc1cc([N+](=O)[O-])cc(/C=N/N=C(\N)c2ccncc2)c1O,MIC,[1],inactive
same,Activity,[2],inactive
CC(C)(C)c1cc(/C=N/N=C(\N)c2ccncc2)cc(C(C)(C)C)c1O,MIC,[1],> 256 µg/mL
same,MIC,[4],inactive
same,MIC,[5],inactive
same,MIC,[6],inactive
same,MIC,[7],inactive
same,MIC,[8],inactive
same,MIC,[9],inactive
same,Activity,[2],inactive
same,MIC,[10],inactive
same,MIC,[11],inactive
same,MIC,[12],inactive
same,MIC,[13],inactive
same,MIC,[14],inactive
same,MIC,[15],inactive
same,inhibition at 6.25 µg/mL,[16],75%
same,MIC,[17],> 256 µg/mL
same,MIC,[18],inactive
same,MIC,[19],inactive
same,MIC,[20],inactive
COc1cccc(/C=N/N=C(\N)c2ccncc2)c1O,MIC,[1],inactive
same,Activity,[2],inactive
CC(=O)Oc1c(/C=N/N=C(\N)c2ccncc2)cc(C(C)(C)C)cc1C(C)(C)C,MIC,[1],4 µg/mL
same,Activity,[2],inactive
CC(C)(C)c1cc(/C=N/N=C(\N)c2cccnc2)c(O)c(C(C)(C)C)c1,MIC,[1],inactive
same,Activity,[2],inactive
CC(C)(C)c1cc(/C=N/N=C(\N)c2ccccn2)c(O)c(C(C)(C)C)c1,MIC,[1],inactive
same,Activity,[2],inactive
CC(C)(C)c1cc(C=O)c(O)c(C(C)(C)C)c1,Activity,[3],32.7%
N/C(=N\N=C\c1cc(Br)cc([N+](=O)[O-])c1O)c1ccncc1,MIC,[1],inactive
same,Activity,[2],inactive
CN[C@H](CC(C)C)C(=O)N[C@H]1C(=O)N[C@@H](CC(N)=O)C(=O)N[C@H]2C(=O)N[C@H]3C(=O)N[C@H](C(=O)N[C@H](C(=O)O)c4cc(O)cc(O)c4-c4cc3ccc4O)[C@H](O)c3ccc(c(Cl)c3)Oc3cc2cc(c3O[C@@H]2O[C@H](CO)[C@@H](O)[C@H](O)[C@H]2O[C@H]2C[C@](C)(N)[C@H](O)[C@H](C)O2)Oc2ccc(cc2Cl)[C@H]1O [VANCOMYCIN],MIC,[1],0.05 µg/mL
same,MIC,[21],0.25 µg/mL
same,MIC,[4],> 16 µg/mL
same,MIC,[5],> 16 µg/mL
same,MIC,[6],0.12 µg/mL
same,MIC,[7],> 16 µg/mL
same,MIC,[22],4 µg/mL
same,MIC,[8],> 16 µg/mL
same,MIC,[23],2 µg/mL
same,MIC,[9],> 16 µg/mL
same,MIC,[24],4 µg/mL
same,MIC,[10],8 µg/mL
same,MIC,[25],16 µg/mL
same,MIC,[11],0.25 µg/mL
same,MIC,[26],> 16 µg/mL
same,MIC,[27],> 16 µg/mL
same,MIC,[28],4 µg/mL
same,MIC,[12],0.12 µg/mL
same,MIC,[13],0.25 µg/mL
same,MIC,[29],4 µg/mL
same,MIC,[30],0.25 µg/mL
same,MIC,[14],> 16 µg/mL
same,MIC,[15],0.12 µg/mL
same,MIC,[17],0.12 µg/mL
same,MIC,[18],0.12 µg/mL
same,MIC,[19],> 16 µg/mL
same,MIC,[31],> 16 µg/mL
same,MIC,[20],> 16 µg/mL
N/C(=N\N=C\c1ccc(O)c(O)c1O)c1ccncc1,MIC,[1],30 µg/mL
same,Activity,[2],inactive
N/C(=N\N=C\c1ccccc1O)c1ccncc1,MIC,[1],inactive
same,Activity,[3],11.7%
CC(C)(C)c1cc(/C=N/N=C(\N)c2ccncc2)c(O)c(C(C)(C)C)c1,MIC,[1],2 µg/mL
same,MIC,[21],2 µg/mL
same,MIC,[4],inactive
same,MIC,[5],inactive
same,MIC,[6],2 µg/mL
same,MIC,[32],6.25 µg/mL
same,MIC,[7],inactive
same,MIC,[22],2 µg/mL
same,MIC,[8],inactive
same,MIC,[23],2 µg/mL
same,MIC,[9],inactive
same,MIC,[24],2 µg/mL
same,Activity,[2],inactive
same,MIC,[10],2 µg/mL
same,Activity,[33],100%
same,MIC,[25],2 µg/mL
same,MIC,[11],2 µg/mL
same,MIC,[26],2 µg/mL
same,MIC,[27],2 µg/mL
same,MIC,[28],2 µg/mL
same,MIC,[12],2 µg/mL
same,MIC,[13],2 µg/mL
same,MIC,[29],2 µg/mL
same,MIC,[30],4 µg/mL
same,MIC,[14],inactive
same,MIC,[15],2 µg/mL
same,inhibition at 6.25 µg/mL,[16],100%
same,MIC,[17],2 µg/mL
same,MIC,[18],2 µg/mL
same,MIC,[19],inactive
same,MIC,[31],2 µg/mL
same,MIC,[20],inactive
N/C(=N\N=C\c1cc(I)cc(I)c1O)c1ccncc1,MIC,[1],10 µg/mL
N/N=C(/N)c1ccncc1,Activity,[3],13.8%
N/C(=N\N=C\c1cc([N+](=O)[O-])ccc1O)c1ccncc1,MIC,[1],20 µg/mL
same,Activity,[2],inactive
CC(C)(C)c1cc(/C=N/N=C(\N)c2ccc3ccccc3n2)c(O)c(C(C)(C)C)c1,MIC,[1],inactive
same,Activity,[2],inactive
N/C(=N\N=C\c1cccc(O)c1O)c1ccncc1,MIC,[1],inactive
same,Activity,[2],inactive
